Laboratory results taken from ChEMBL document CHEMBL2021849, “Synergistic TRAIL sensitizers from Barleria alluaudii and Diospyros maritima” (J Nat Prod, 2012).

What was measured:
[1] = system: ACHN; test: Ratio of EC50 for human ACHN cells to EC50 for human ACHN cells in presence of 40 ng/ml TRAIL; assay type: functional
Summary of the method: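 Synergy taken as the ratio of the two EC50 values read from ACHN cell death curves, one run without TRAIL and one with 40 ng/mL TRAIL. Treatment lasted 20–24 h.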

[2] = system: ACHN; test: Cytotoxicity against human ACHN cells assessed as cell death after 20 to 24 hrs by XTT assay; assay type: functional, cell-based
[3] = system: ACHN; test: Cytotoxicity against human ACHN cells assessed as cell death after 20 to 24 hrs by XTT assay in presence of 40 ng/ml TRAIL; assay type: functional, cell-based

Row | Structure (SMILES) | Ratio EC50 [1] | EC50 [2] [µM] | EC50 [3] [µM]
1 | CC(C)=CC[C@]12O[C@H]1C(=O)c1ccccc1C2=O | 2.4 | 39.7 | 16.7
2 | CC1=CC(=O)c2c(O)ccc(-c3ccc(O)c4c3C(=O)C(C)=CC4=O)c2C1=O [MARITINONE] | 3.8 | 5.8 | 1.5
3 | CC1=CC(=O)c2c(ccc(C(C)c3ccc4c(c3O)C(=O)C=C(C)C4=O)c2O)C1=O | – | > 30 | > 30
4 | Cc1ccc2c(c1)C(=O)c1ccccc1C2=O [TECTOQUINONE] | – | > 50 | > 50
5 | CC1=CC(=O)c2c(ccc(-c3ccc4c(c3O)C(=O)C=C(C)C4=O)c2O)C1=O [ELLIPTINONE] | 3.5 | 13.2 | 3.8
6 | CC1=CC(=O)c2c(O)cccc2C1=O [PLUMBAGIN] | 2 | 7.3 | 3.7
7 | C[C@@H]1CC(=O)c2c(O)cccc2[C@@H]1O | – | > 60 | > 60
8 | CC(C)=CC[C@]12O[C@H]1C(=O)c1cccc(O)c1C2=O | 1.4 | 6.4 | 4.7
